Measurements from publication PMC10286757 (Chemmedchem, 2022).

Columns and labels:
[1] = HeLa cell cytotoxicity assay; type: cell-based; settings: human, HeLa cells
Outline: (§1)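 HeLa cells were seeded at 2×10^4 per well in DMEM with 10 % FBS, 2 mM L-glutamine and antibiotics, then held overnight at 37 °C in 5 % CO2. Test compound was added to a final 20 μM for 48 h. Resazurin was then added to a final 50 μM for 4 h, and resorufin fluorescence was read at Ex560/Em590. Cell-free background was subtracted and results expressed as % viability against untreated wells.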

[2] = tested on: Plasmodium falciparum strain 3D7; assay: parasite lactate dehydrogenase; type: cell-based; settings: for viability at 20 µM / IC50: Plasmodium falciparum, 3D7, 48 h; for viability at 20 µM: read-out: Pf 3D7 % cell viability at 20 μM; for antiplasmodial activity in vitro (in words): Pf 3D7, pLDH assay, low micromolar range; for IC50: read-out: Pf 3D7 IC50
PfCDPK4 = biological target: T1, PfCDPK4 (Plasmodium falciparum, UniProt Q8IBS5); assay: Kinase Glo luciferase enzyme activity assay, recombinant PfCDPK4; type: biochemical
T1 sequence (Q8IBS5 1-528): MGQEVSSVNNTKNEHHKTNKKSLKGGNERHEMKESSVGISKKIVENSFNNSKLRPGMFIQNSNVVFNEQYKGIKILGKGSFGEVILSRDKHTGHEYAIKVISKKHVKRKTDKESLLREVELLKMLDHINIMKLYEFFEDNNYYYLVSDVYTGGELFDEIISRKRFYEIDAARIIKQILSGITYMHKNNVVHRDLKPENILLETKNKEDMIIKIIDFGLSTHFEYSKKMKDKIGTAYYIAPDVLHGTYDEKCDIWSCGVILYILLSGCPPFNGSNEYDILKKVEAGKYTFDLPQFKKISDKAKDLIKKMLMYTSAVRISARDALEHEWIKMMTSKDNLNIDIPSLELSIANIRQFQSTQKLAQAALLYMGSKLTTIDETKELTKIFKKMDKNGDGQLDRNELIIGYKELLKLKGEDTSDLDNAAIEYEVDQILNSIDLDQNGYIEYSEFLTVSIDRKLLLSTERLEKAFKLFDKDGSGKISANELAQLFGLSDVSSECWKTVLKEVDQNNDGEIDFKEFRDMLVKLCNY
Outline: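 Recombinant PfCDPK4 was expressed in Rosetta E. coli at 20 °C by auto-induction, then purified by IMAC and size exclusion. The enzyme was used at 180 nM with 40 μM Syntide-2 and serial inhibitor dilutions in 20 mM HEPES pH 7.5, 0.1 % BSA, 10 mM MgCl2, ±1 mM CaCl2, 1 mM EGTA. Reactions were started with 10 μM ATP and run 90 min at 30 °C. Remaining ATP was read by Kinase-Glo luminescence, with positive and DMSO controls on each plate.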

HeLa cells = assay: HeLa cell cytotoxicity assay; type: cell-based; settings: single concentration 20 μM
Outline: as §1

IC50 [2] | IC50 (PfCDPK4) | Structure (SMILES) | viability at 48 h, 20 µM [1] | viability at 20 µM [2] | antiplasmodial activity in vitro (in words) [2] | cytotoxicity in vitro in HeLa cell assay (in words) (HeLa cells)
– | – | COc1ccc2cc(-c3cn(CC4CC4)c4ncnc(N)c34)ccc2c1 [2 a, 7‐(Cyclopropylmethyl)‐5‐(2‐methoxynaphthalen‐6‐yl)‐7H‐pyrrolo[2,3‐d]pyrimidin‐4‐amine] | 93.6 ± 7.1% | 103 ± 8% | – | –
18700 ± 800 nM | 369 ± 138 nM | CCOc1ccc2cc(-c3cn(CC4CC4)c4ncnc(N)c34)ccc2c1 [2 b, 7‐(Cyclopropylmethyl)‐5‐(2‐ethoxynaphthalen‐6‐yl)‐7H‐pyrrolo[2,3‐d]pyrimidin‐4‐amine] | 79.8 ± 3.3% | 24.1 ± 3.8% | moderate antiplasmodial activity | –
– | – | CCOCCOc1ccc2cc(-c3cn(CC4CC4)c4ncnc(N)c34)ccc2c1 [2 c, 5‐[2‐(2‐Ethoxyethoxy)naphthalen‐6‐yl]‐7‐(cyclopropylmethyl)‐7H‐pyrrolo[2,3‐d]pyrimidin‐4‐amine] | 73 ± 4.1% | 93.1 ± 1.4% | – | –
– | > 2000 nM | COc1ccccc1-c1cn(CC2CC2)c2ncnc(N)c12 [2 d, 7‐(Cyclopropylmethyl)‐5‐(2‐methoxyphenyl)‐7H‐pyrrolo[2,3‐d]pyrimidin‐4‐amine] | 63.8 ± 1.5% | 107 ± 6% | – | –
– | > 2000 nM | COc1ccc(-c2cn(CC3CC3)c3ncnc(N)c23)cc1OC [2 e, 7‐(Cyclopropylmethyl)‐5‐(3,4‐dimethoxyphenyl)‐7H‐pyrrolo[2,3‐d]pyrimidin‐4‐amine] | 88.8 ± 0.7% | 110 ± 10.9% | – | –
– | 210 ± 68 nM | COc1ccc2cc(-c3cn(CC4CCN(C(C)=O)CC4)c4ncnc(N)c34)ccc2c1 [2 f, 1‐{4‐[(4‐Amino‐5‐(2‐methoxynaphthalen‐6‐yl)‐7H‐pyrrolo[2,3‐d]pyrimidin‐7‐yl)methyl]piperidin‐1‐yl}ethanone] | 92.1 ± 3.1% | 35.3 ± 2.2% | – | –
14200 ± 1700 nM | 530 ± 185 nM | CCOc1ccc2cc(-c3cn(CC4CCN(C(C)=O)CC4)c4ncnc(N)c34)ccc2c1 [2 g, 1‐{4‐[(4‐Amino‐5‐(2‐ethoxynaphthalen‐6‐yl)‐7H‐pyrrolo[2,3‐d]pyrimidin‐7‐yl)methyl]piperidin‐1‐yl}ethanone] | 92.8 ± 5.7% | 9.3 ± 1.6% | moderate antiplasmodial activity | –
– | > 2000 nM | CCOCCOc1ccc2cc(-c3cn(CC4CCN(C(C)=O)CC4)c4ncnc(N)c34)ccc2c1 [2 h, 1‐{4‐{[5‐(2‐(2‐Ethoxyethoxy)naphthalen‐6‐yl)‐4‐amino‐7H‐pyrrolo[2,3‐d]pyrimidin‐7‐yl]methyl}piperidin‐1‐yl}ethanone] | 94.4 ± 9.3% | 62.2 ± 9% | – | –
– | > 2000 nM | COc1ccccc1-c1cn(CC2CCN(C(C)=O)CC2)c2ncnc(N)c12 [2 i, 1‐{4‐[(4‐Amino‐5‐(2‐methoxyphenyl)‐7H‐pyrrolo[2,3‐d]pyrimidin‐7‐yl)methyl]piperidin‐1‐yl}ethanone] | 93.3 ± 3.2% | 121 ± 8.6% | – | –
12100 ± 11400 nM | > 2000 nM | COc1ccc(-c2cn(CC3CCN(C(C)=O)CC3)c3ncnc(N)c23)cc1OC [2 j, 1‐{4‐[(4‐Amino‐5‐(3,4‐dimethoxyphenyl)‐7H‐pyrrolo[2,3‐d]pyrimidin‐7‐yl)methyl]piperidin‐1‐yl}ethanone] | 79.3 ± 0.8% | 2.8 ± 3.9% | moderate antiplasmodial activity | –
– | – | COc1ccccc1-c1cn(CCC2CCN(C(=O)OC(C)(C)C)CC2)c2ncnc(N)c12 [2 k, tert ‐Butyl 4‐{2‐[4‐amino‐5‐(2‐methoxyphenyl)‐7H‐pyrrolo[2,3‐d]pyrimidin‐7‐yl]ethyl}piperidine‐1‐carboxylate] | 78.9 ± 0.1% | 62 ± 2.1% | – | –
– | > 2000 nM | COc1ccc(-c2cn(CCC3CCN(C(=O)OC(C)(C)C)CC3)c3ncnc(N)c23)cc1OC [2 l, tert ‐Butyl 4‐{2‐[4‐amino‐5‐(3,4‐dimethoxyphenyl)‐7H‐pyrrolo[2,3‐d]pyrimidin‐7‐yl]ethyl}piperidine‐1‐carboxylate] | 82.4 ± 1.4% | 66.8 ± 3.9% | – | –
8200 ± 3100 nM | – | CCOc1ccc2cc(-c3cn(CCN4CCOCC4)c4ncnc(N)c34)ccc2c1 [2 m, 5‐(2‐Ethoxynaphthalen‐6‐yl)‐7‐(2‐morpholinoethyl)‐7H‐pyrrolo[2,3‐d]pyrimidin‐4‐amine] | 47 ± 7% | 12 ± 2.6% | moderate antiplasmodial activity | moderate cytotoxicity
– | > 2000 nM | COc1ccccc1-c1cn(CCN2CCOCC2)c2ncnc(N)c12 [2 n, 5‐(2‐Methoxyphenyl)‐7‐(2‐morpholinoethyl)‐7H‐pyrrolo[2,3‐d]pyrimidin‐4‐amine] | 112 ± 2.8% | 95 ± 1% | – | –
– | > 2000 nM | COc1ccc(-c2cn(CCN3CCOCC3)c3ncnc(N)c23)cc1OC [2 o, 5‐(3,4‐Dimethoxyphenyl)‐7‐(2‐morpholinoethyl)‐7H‐pyrrolo[2,3‐d]pyrimidin‐4‐amine] | 88 ± 11.8% | 57 ± 6.6% | – | –
– | – | COc1ccccc1-c1cn(Cc2ccccc2)c2ncnc(N)c12 [2 p, 7‐Benzyl‐5‐(2‐methoxyphenyl)‐7H‐pyrrolo[2,3‐d]pyrimidin‐4‐amine] | 97 ± 12.5% | 72.4 ± 13.3% | – | –
– | – | COc1ccc(-c2cn(Cc3ccccc3)c3ncnc(N)c23)cc1OC [2 q, 7‐Benzyl‐5‐(3,4‐dimethoxyphenyl)‐7H‐pyrrolo[2,3‐d]pyrimidin‐4‐amine] | 95.4 ± 0.5% | 110 ± 4.2% | – | –
15 nM | – | CCN(CC)CCCC(C)Nc1ccnc2cc(Cl)ccc12 (stereo not shown) [Chloroquine, reference compound] | – | – | – | –
